Screens as filed in PubChem.
Only a selection was taken, and hits are over-represented in it overall.
MPTP inh: inhibitors of mitochondrial permeability transition pore | isolated mouse mitochondria, Ca2+ swelling absorbance, 30 min | inhibition, % at 10 µM | actives 1.4% (n = 360,000);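 active means inhibition of 50% or more, scaled per plate between neutral and stimulator controls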
Lipid droplet: modulators of hepatic lipid droplet formation; AML12 mouse hepatocytes, oleate lipid droplets, BODIPY imaging; inhibition, % at 6.5 µM; actives 0.4% (n = 240,000); AID 1656;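 active means lipid droplet intensity inhibited by at least 50%, with more than 500 cells counted; inconclusive means wells with under 300 cells, treated as cytotoxic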
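Assay system: AML12 hepatocytes (mouse); Probe or stimulus: oleic acid at 100 µM to induce lipid droplet formation; Dosing: compound at 6.5 µM only; Schedule: compound with oleate, overnight; Detection: fluorescence imaging, 20x objective, two fields per well; Measure: % inhibition of lipid droplet signal.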
T cruzi inh: T. cruzi replication inhibition; inhibition, % (concentration not given with the values); actives 1.4% (n = 300,000); T. cruzi beta-gal in NIH3T3, luminescence, 90 h; AID 1885;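 active means mean inhibition across valid replicates above about 55%, limit read from the data; inconclusive means mean below that limit but half or more replicates reach it; inactive means mean below it, under half of replicates reach it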;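 further: signal also drops with host cell toxicity which is not excluded here; higher percent means less beta-gal luminescence so fewer parasites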
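assay system = mouse NIH/3T3 fibroblasts infected with β-gal-expressing T. cruzi Tulahuen C4 | input = 5,000 NIH/3T3 host cells per well | buffer or medium = DMEM plus 2% FBS | timing = 3 h host attachment, then at least 90 h co-culture | measured by = GalScreen luminescence, 60 min | evaluation = luminescence reflecting intracellular parasite burden, expressed as percent inhibition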
L major viab: inhibitors of Leishmania major promastigote growth. Leishmania major promastigotes, resazurin fluorescence viability. inhibition, % at 10 µM. actives 9% (n = 200,000); in the data active means inhibition above about 50%;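 further: promastigotes grown with compound for 44 hours at 28 °C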
Redox H2O2 prof: compounds producing H2O2 with reducing agent – biochemical, NIH compound library profiling, artefact control for MLSCN library redox annotation, primary screen; AID 878; activation, % at 10 µM; actives 0.03% (n = 200,000); DTT-dependent redox cycling H2O2, phenol red/HRP absorbance; 100% = 100 µM peroxide control, 0% = buffer;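 active means activation of at least 50% relative to the plate's high and low controls in the primary single-dose screen; inactive means activation below 50%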;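 further: compound incubated with DTT at 0.8 mM final as the reducing agent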
Of the large screens only hits and unclear results are named; the others gave an inactive call; ! = not active in a repeat.

C#CCOCCOCCOCCNc1nc(N2CCN(C(=O)CCCCCCCCCCNC(=O)[C@H](CO)n3cc(CCCSC)nn3)CC2)nc(N2CCN(C(=O)CCCCCCCCCCNC(=O)[C@H](CCCCN)n3cc(C[C@@H](C)CC)nn3)CC2)n1	T cruzi inh 55 (no result: MPTP inh, Lipid droplet, L major viab, Redox H2O2 prof)
CCOc1ccccc1N1CCN(CC(=O)N(C)CC(=O)Nc2ccccc2CC)CC1	none (no result: Lipid droplet, T cruzi inh, L major viab, Redox H2O2 prof)
O=C(CCC(=O)c1ccc(F)cc1)Nc1cccc(Br)c1	none (no result: L major viab, Redox H2O2 prof)
COc1ccc(/C=C2\SC(=O)N(CCNC(=O)C3CC4C=CC3C4)C2=O)cc1 (stereo unspecified)	L major viab 96
CCOC(=O)C1=C(C)NC(SCC(=O)Nc2cc(C)on2)=C(C#N)C1c1cccs1 (stereo unspecified)	L major viab 59.9
O=C(Nc1ccc(C(=O)Oc2ccccc2)c(O)c1)c1ccco1	L major viab 55.0
N#CC(C#N)=c1ccc2c(c1)NC1(CCCCC1)N=2	L major viab 100 (no result: Lipid droplet)
COc1cccc(C(=O)N2CCC(C(=O)NCc3ccco3)CC2)c1	none (no result: L major viab, Redox H2O2 prof)
O=C1CCCCC1(O)Cc1ccc2c(c1)OCO2 (stereo unspecified)	none (no result: Lipid droplet, T cruzi inh, L major viab, Redox H2O2 prof)
Cc1ccc(S(=O)(=O)N/N=C\c2ccc([N+](=O)[O-])o2)cc1	L major viab 87.2
CCSc1nnc(NC(=O)[C@@H](NC(=O)c2ccccc2)C(C)C)s1	L major viab 50
N=c1c2c(n(Cc3ccc([N+](=O)[O-])cc3)c3c1CCC3)CCCC2	L major viab 64
C#CCOCCOCCOCCNc1nc(N2CCN(C(=O)CCCCCCCCCCNC(=O)[C@H](CCCCN)n3cc(CCO)nn3)CC2)nc(N2CCN(C(=O)CCCCCCCCCCNC(=O)[C@H](CCCN=C(N)N)n3cc(C[C@@H](C)CC)nn3)CC2)n1	none (no result: Lipid droplet, T cruzi inh, L major viab, Redox H2O2 prof)
O=C(CCl)Nc1nc(-c2ccco2)c(-c2ccco2)s1	L major viab 69
O=C(CN1CCN(C(=O)C2COc3ccccc3O2)CC1)Nc1ccccc1 (stereo unspecified)	none (no result: T cruzi inh, L major viab, Redox H2O2 prof)
CCC(c1nnnn1Cc1ccco1)N(CCc1ccccc1)Cc1cc2cc(C)ccc2[nH]c1=O (stereo unspecified)	none (no result: Lipid droplet, L major viab, Redox H2O2 prof)
CCCSCCCNC(=O)CN1C(=O)COc2ccc(S(=O)(=O)N3CCCC3)cc21	none (no result: L major viab, Redox H2O2 prof)
O=C(NCC1CCCO1)C(c1cccs1)N(Cc1ccccc1)C(=O)c1ccc(-c2ccccc2)[nH]1 (stereo unspecified)	L major viab 68
CCCOC(=O)c1ccc(-c2c(C)noc2-c2ccc(OC)cc2O)o1	L major viab 56.2
COc1ccc2cc3cc(C(=O)NCCCN4CCC(C)CC4)oc3nc2c1	none (no result: L major viab, Redox H2O2 prof)
OCC1(Cc2ccccc2)CCN(Cc2ccc(C(F)(F)F)cc2)CC1	L major viab 80.8
Cc1c(CCOC(=O)C23CC4(C)CC(C)(CC(C)(C4)C2)C3)sc[n+]1CC(=O)c1ccccc1	none
COc1ccc(CCNC(=O)CN(c2cc(OC)ccc2OC)S(=O)(=O)c2ccccc2)cc1	none (no result: L major viab, Redox H2O2 prof)
COc1ccc(OC)c(N(CC(=O)Nc2ccc3c(c2)OCO3)S(=O)(=O)c2ccccc2)c1	L major viab 99.7
COc1cccc(CNCCc2c[nH]c3ccccc23)c1OCc1ccc(F)cc1	L major viab 100
COc1ccccc1OCC(=O)NCCCN1CCOCC1	none (no result: L major viab, Redox H2O2 prof)
Cc1nn(-c2ccccc2)c(N2CCCC2)c1/C=N/NC(=O)c1cc(-c2ccccn2)nc2ccccc12	none
O=S(=O)(NCC(c1cccnc1)N1CCN(c2ccc(F)cc2)CC1)c1ccc(F)cc1 (stereo unspecified)	L major viab 91.2
CCn1c(SCC(=O)Nc2sc3c(c2C#N)CCC(C(C)(C)C)C3)nnc1-c1ccco1 (stereo unspecified)	none (no result: Lipid droplet)
CCc1cccc(C)c1NC(=O)c1ccc(CN2CCc3ccccc3C2)cc1	L major viab 65.7
CC(C)c1ccc(CNCCCSc2ncccn2)cc1	T cruzi inh 71 (no result: L major viab, Redox H2O2 prof)
CCOC(=O)c1c(NC(=O)COc2cccc3c2CCN(C)C3=O)sc2c1CCC2	L major viab 79.8
CC(CNC(=O)C(C)C)NC(=O)C(C)C (stereo unspecified)	none
Cc1ccc(NC(=O)Nc2ccc(Cl)c(Cl)c2)nc1	none (no result: L major viab, Redox H2O2 prof)
Cc1cc(C)cc(N(CCC(=O)Nc2nnc(C)s2)S(=O)(=O)c2ccc(Cl)cc2)c1	L major viab 93
O=C(Nc1ccc2c(c1)OCCO2)C(CCc1ccccc1)N1CCC(Cc2ccccc2)CC1 (stereo unspecified)	none (no result: Lipid droplet, T cruzi inh, L major viab, Redox H2O2 prof)
CCC(=O)NC(c1cccs1)c1ccc2cccnc2c1O (stereo unspecified)	T cruzi inh 78, L major viab 100
CC(=O)Nc1ccc(N=Nc2ccc(O)cc2)cc1	L major viab 52.1
COC(=O)c1ccc(C#Cc2ccccc2)o1	none (no result: L major viab, Redox H2O2 prof)
COc1ccc(CCN(Cc2nc3ccccc3c(=O)[nH]2)C(=O)c2ccco2)cc1	none
COc1ccc(/C=N\Nc2ncc(F)c(N3CCOCC3)n2)cc1OC	none (no result: L major viab, Redox H2O2 prof)
COc1ccc(C(=O)Nc2ccccc2C(=O)NC(Cc2c[nH]c3ccccc23)C(=O)O)cc1 (stereo unspecified)	none
COC(=O)Cc1ccc(NC(=S)N2CCN(c3ccc(F)cc3)CC2)cc1	none
C#CCOCCOCCOCCNc1nc(N2CCN(C(=O)CCCCCCCCCCNC(=O)[C@H](CCCCN)n3cc(C[C@@H](C)CC)nn3)CC2)nc(N2CCN(C(=O)CCCCCCCCCCNC(=O)[C@H](CCCCN)n3cc(C[C@@H](C)CC)nn3)CC2)n1	T cruzi inh 55 (no result: Lipid droplet, L major viab, Redox H2O2 prof)
C[C@@H]1CN([C@H](C)CO)C(=O)c2cc(Br)cnc2O[C@@H]1CN(C)C(=O)NC1CCCC1	none (no result: Lipid droplet, T cruzi inh, L major viab, Redox H2O2 prof)
Cc1ccc(-c2cc(C(F)F)n3ncc(C(=O)N4CCc5ccccc5C4)c3n2)cc1	T cruzi inh 58
CC1=CC(C)(C)Nc2ccc(OC(=O)C(Cc3ccccc3)N3C(=O)c4ccccc4C3=O)cc21 (stereo unspecified)	L major viab 98.8 (no result: Lipid droplet)
Cc1cccc(Oc2ncnc(N)c2[N+](=O)[O-])c1C	none
CCN(CC)CCCNC(=O)c1cc(-c2ccc(O)cc2)on1	none (no result: Lipid droplet)
CC1(C(=O)NS(=O)(=O)C2CC2)CCN(C(=O)COCc2ccccc2)C1 (stereo unspecified)	none (no result: Lipid droplet, T cruzi inh, L major viab, Redox H2O2 prof)
N=c1c2c(ncn1Cc1ccco1)Oc1cc(O)ccc1C2c1ccccc1 (stereo unspecified)	none (no result: L major viab, Redox H2O2 prof)
CCc1[nH]nc2c1C(c1ccc(Br)s1)C(C#N)=C(N)O2 (stereo unspecified)	L major viab 100 (no result: T cruzi inh)
Cc1cc(CNC[C@H]2O[C@@H](n3ccc(=O)[nH]c3=O)[C@H](O)[C@@H]2O)no1	none (no result: Lipid droplet, T cruzi inh, L major viab, Redox H2O2 prof)
Cc1cc(C)n(-c2ccc(C(=O)Nc3ccc(C)c(S(=O)(=O)N(C)C)c3)cc2)n1	L major viab 53
O=C(Nc1ccc2c(c1)OCO2)c1cc(-c2ccc(O)cc2)on1	T cruzi inh 54.9 (no result: L major viab, Redox H2O2 prof)
CC(C)c1csc(CN2CCC(N3CCC(C(=O)N4CCOCC4)CC3)CC2)n1	none
CCC(CC)C(=O)N(CCc1ccc(OC)cc1)Cc1nc2ccccc2c(=O)[nH]1	L major viab 100.2
CC(C)c1ccccc1-n1c(SCc2cc(=O)oc3ccc4ccccc4c23)nnc1-c1cccnc1	L major viab 54
CSCC[C@@H](CO)NC(=O)[C@H]1O[C@@H](n2ccc(=O)[nH]c2=O)[C@H](O)[C@@H]1O	none (no result: Lipid droplet, T cruzi inh, L major viab, Redox H2O2 prof)
O=c1c2ccccc2c(C=NC2CCN(Cc3ccccc3)CC2)c(O)n1Cc1ccc2c(c1)OCO2	L major viab 87 (no result: MPTP inh)
COc1ccc(C(=O)Oc2cccc3cccnc23)cc1[N+](=O)[O-]	L major viab 93
CCc1c(C)sc(NC(=O)CC#N)c1C#N	L major viab 66.3
COc1ccc(CN=C2NC(=O)CC(C(=O)Nc3ccc([N+](=O)[O-])cc3C)S2)cc1 (stereo unspecified)	L major viab 86 (no result: T cruzi inh)
COc1ccc(N(CC(=O)Nc2ccc(S(=O)(=O)N3CCOCC3)cc2)S(=O)(=O)c2ccccc2)cc1	L major viab 58.2 (no result: T cruzi inh)
